{"data": "Published values pooled from the literature", "target": "Dual specificity mitogen-activated protein kinase kinase 5 (MAP2K5, Homo sapiens, UniProt Q13163)", "One construct used (Q13163 1-448)": "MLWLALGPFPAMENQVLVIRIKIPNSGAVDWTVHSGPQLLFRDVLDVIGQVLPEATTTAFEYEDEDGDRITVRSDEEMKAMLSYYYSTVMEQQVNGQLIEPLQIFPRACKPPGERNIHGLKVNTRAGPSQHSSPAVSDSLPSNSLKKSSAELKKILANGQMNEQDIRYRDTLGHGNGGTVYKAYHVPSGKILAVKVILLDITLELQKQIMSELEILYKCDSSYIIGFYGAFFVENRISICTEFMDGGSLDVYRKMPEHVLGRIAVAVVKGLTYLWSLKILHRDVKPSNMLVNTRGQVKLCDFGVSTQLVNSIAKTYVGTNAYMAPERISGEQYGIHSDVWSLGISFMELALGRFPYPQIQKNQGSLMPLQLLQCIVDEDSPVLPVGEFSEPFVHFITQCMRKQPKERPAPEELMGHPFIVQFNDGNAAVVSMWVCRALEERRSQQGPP", "note": "Lines come from different studies, so protocols differ."}
{"Structure (SMILES)": "CC1=C(C#N)C(c2ccc3c(c2)c(NC(=O)c2ccccc2C)nn3C)C(C#N)=C(C)N1", "effect on": "cell-free assay", "technique": "competition with immobilised ligand", "concentration": "1 µM", "quantity": "remaining binding", "result": "79%"}
{"Structure (SMILES)": "Cc1sc(C(=O)NC2COC2)cc1-n1cc(NC(=O)Nc2c(F)cccc2Cl)cn1", "effect on": "enzyme activity", "mode": "inhibitor", "concentration": "10 µM", "quantity": "remaining activity", "result": "96.8%"}
{"Structure (SMILES)": "COc1cccc2c(NCc3ccccc3)nc(-n3c(N)nc4ccccc43)nc12", "effect on": "target engagement in cells", "mode": "inhibitor", "technique": "chemoproteomics", "concentration": "20 mM", "quantity": "inhibition", "result": "6.7%"}
{"Structure (SMILES)": "CC(C)(C)c1nc(-c2cccc(NS(=O)(=O)c3c(F)cccc3F)c2F)c(-c2ccnc(N)n2)s1", "effect on": "enzyme activity", "mode": "inhibitor", "technique": "radiometric", "concentration": "1 µM", "quantity": "remaining activity", "result": "90%"}
{"Structure (SMILES)": "O=C(Nc1cnn(-c2csc(C(=O)NC3COC3)c2)c1)Nc1ccccc1Cl", "effect on": "enzyme activity", "mode": "inhibitor", "concentration": "5 µM", "quantity": "remaining activity", "result": "98.2%"}
{"Structure (SMILES)": "CC(C)(O)c1cncc(-c2nc3ccc(F)cc3n2C2CC2)c1", "effect on": "cell-free assay", "technique": "competition with immobilised ligand", "concentration": "1 µM", "quantity": "remaining binding", "result": "100%"}
{"Structure (SMILES)": "Cc1ccc(C(=O)Nc2ccc(CN3CCN(C)CC3)c(C(F)(F)F)c2)cc1C#Cc1cnc2cccnn12", "effect on": "enzyme activity", "mode": "inhibitor", "concentration": "23.5 nM", "quantity": "remaining activity", "result": "2.4%"}
{"Structure (SMILES)": "CCCCNc1ncc2c(-c3ccc(F)cc3)nn(C[C@H]3CC[C@H](N)CC3)c2n1", "effect on": "target engagement in cells", "mode": "inhibitor", "technique": "chemoproteomics", "concentration": "20 mM", "quantity": "inhibition", "result": "83%"}
{"Structure (SMILES)": "CC(C)(C)c1nc2c(s1)c1nc(N)ncc1c1ccc(NS(=O)(=O)c3c(F)cccc3F)c(F)c12", "effect on": "enzyme activity", "mode": "inhibitor", "technique": "radiometric", "concentration": "1 µM", "quantity": "remaining activity", "result": "80%"}
{"Structure (SMILES)": "Nc1ncnc2occ(-c3ccc(NC(=O)Nc4cc(C(F)(F)F)ccc4F)cc3)c12", "effect on": "cell-free assay", "mode": "inhibitor", "concentration": "20 µM", "quantity": "remaining signal", "result": "0.15%"}
